Experimental data reported in ChEMBL document CHEMBL1156750 (Bioorg Med Chem Lett, 2009).
“And” between values parts separate entries of the source, which are not always exact repeats. Equal values may be shown once.

Tests used:
[1] = target: Amine oxidase [flavin-containing] A (Rattus norvegicus, UniProt P21396); experiment: Inhibition of rat MAO-A at 10 uM
[2] = target: Amine oxidase [flavin-containing] B (Rattus norvegicus, UniProt P19643); experiment: Inhibition of rat MAO-B at 10 uM
[3] = target: T1, Voltage-gated L-type calcium channel (Rattus norvegicus, UniProt P22002+Q02485+P27732); experiment: Inhibition of rat L type calcium channel at DHP site at 10 uM
[4] = target: T1, Voltage-gated L-type calcium channel; experiment: Inhibition of rat L type calcium channel at verapamil site at 10 uM
[5] = Total clearance in rat at 10 mg/kg, iv; format: ADME, organism-based; parameters: dose 10 mg/kg, route intravenous; conditions: in vivo
Procedure, shortened: (§1)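 Pharmacokinetics in fasted rat, dog and monkey, n = 3 per species. The compound was dosed at 10 mg/mL in PEG400/water (1:1, v/v). Doses were 10 mg/kg iv and po in rat, 2 mg/kg iv and po in dog, and 10 mg/kg iv and po in monkey. Clearance, Vdss, MRT and Tmax were derived from plasma profiles; oral bioavailability came from the po and iv data.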

[6] = Volume of distribution in steady state in rat at 10 mg/kg, iv; format: ADME, organism-based; parameters: dose 10 mg/kg, route intravenous; conditions: in vivo, read-out: Vdss; procedure, shortened: as §1
[7] = Half life in rat at 10 mg/kg, iv; format: ADME, organism-based; parameters: dose 10 mg/kg, route intravenous; conditions: in vivo
Procedure, shortened: (§2)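 Fasted animals, n = 3 per species (rat, dog, monkey). Compound was dosed iv or po in a vehicle of 10 mg/mL in PEG400/water (1:1, v/v). Parameters reported were CLtotal, Vdss, t1/2, MRT, Cmax, Tmax and oral bioavailability.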

[8] = […] residence time in rat at 10 mg/kg, iv; format: ADME, organism-based; parameters: dose 10 mg/kg, route intravenous; conditions: in vivo; procedure, shortened: as §1
[9] = Cmax in rat at 10 mg/kg, po; format: ADME, organism-based; parameters: dose 10 mg/kg, route oral; conditions: in vivo; procedure, shortened: as §2
[10] = Tmax in rat at 10 mg/kg, po; format: ADME, organism-based; parameters: dose 10 mg/kg, route oral; conditions: in vivo; procedure, shortened: as §1
[11] = Oral bioavailability in rat at 10 mg/kg; format: ADME, organism-based; conditions: in vivo; procedure, shortened: as §1
[12] = Total clearance in dog at 2 mg/kg, iv; format: ADME, organism-based, Canis lupus familiaris; parameters: dose 2 mg/kg, route intravenous; conditions: in vivo; procedure, shortened: as §1
[13] = Volume of distribution in steady state in dog at 2 mg/kg, iv; format: ADME, organism-based, Canis lupus familiaris; parameters: dose 2 mg/kg, route intravenous; conditions: in vivo, read-out: Vdss; procedure, shortened: as §1
[14] = Half life in dog at 2 mg/kg, iv; format: ADME, organism-based, Canis lupus familiaris; parameters: dose 2 mg/kg, route intravenous; conditions: in vivo; procedure, shortened: as §2
[15] = […] residence time in dog at 2 mg/kg, iv; format: ADME, organism-based, Canis lupus familiaris; parameters: dose 2 mg/kg, route intravenous; conditions: in vivo; procedure, shortened: as §1
[16] = Cmax in dog at 2 mg/kg, po; format: ADME, organism-based, Canis lupus familiaris; parameters: dose 2 mg/kg, route oral; conditions: in vivo; procedure, shortened: as §2
[17] = Tmax in dog at 2 mg/kg, po; format: ADME, organism-based, Canis lupus familiaris; parameters: dose 2 mg/kg, route oral; conditions: in vivo; procedure, shortened: as §1
[18] = Oral bioavailability in dog at 2 mg/kg; format: ADME, organism-based, Canis lupus familiaris; conditions: in vivo; procedure, shortened: as §1
[19] = Total clearance in monkey at 10 mg/kg, iv; format: ADME, organism-based, Macaca mulatta; parameters: dose 10 mg/kg, route intravenous; conditions: rhesus monkey, in vivo; procedure, shortened: as §1
[20] = Volume of distribution in steady state in monkey at 10 mg/kg, iv; format: ADME, organism-based, Macaca mulatta; parameters: dose 10 mg/kg, route intravenous; conditions: rhesus monkey, in vivo, read-out: Vdss; procedure, shortened: as §1
[21] = Half life in monkey at 10 mg/kg, iv; format: ADME, organism-based, Macaca mulatta; parameters: dose 10 mg/kg, route intravenous; conditions: rhesus monkey, in vivo; procedure, shortened: as §2
[22] = […] residence time in monkey at 10 mg/kg, iv; format: ADME, organism-based, Macaca mulatta; parameters: dose 10 mg/kg, route intravenous; conditions: rhesus monkey, in vivo; procedure, shortened: as §1
[23] = Cmax in monkey at 10 mg/kg, po; format: ADME, organism-based, Macaca mulatta; parameters: dose 10 mg/kg, route oral; conditions: rhesus monkey, in vivo; procedure, shortened: as §2
[24] = Tmax in monkey at 10 mg/kg, po; format: ADME, organism-based, Macaca mulatta; parameters: dose 10 mg/kg, route oral; conditions: rhesus monkey, in vivo; procedure, shortened: as §1
[25] = Oral bioavailability in monkey at 10 mg/kg; format: ADME, organism-based, Macaca mulatta; conditions: rhesus monkey, in vivo; procedure, shortened: as §1
Prothrombin = Prothrombin (Homo sapiens, UniProt P00734); experiment: Inhibition of human Thrombin
[26] = target: Vitamin K-dependent protein C (Homo sapiens, UniProt P04070); experiment: Inhibition of human Activated protein C
[27] = target: Urokinase-type plasminogen activator (Homo sapiens, UniProt P00749); experiment: Inhibition of human u-PA
Plasminogen = Plasminogen (Homo sapiens, UniProt P00747); experiment: Inhibition of human plasmin
[28] = target: Tissue-type plasminogen activator (Homo sapiens, UniProt P00750); experiment: Inhibition of human t-PA
Sequence of Tissue-type plasminogen activator (P00750 whole entry): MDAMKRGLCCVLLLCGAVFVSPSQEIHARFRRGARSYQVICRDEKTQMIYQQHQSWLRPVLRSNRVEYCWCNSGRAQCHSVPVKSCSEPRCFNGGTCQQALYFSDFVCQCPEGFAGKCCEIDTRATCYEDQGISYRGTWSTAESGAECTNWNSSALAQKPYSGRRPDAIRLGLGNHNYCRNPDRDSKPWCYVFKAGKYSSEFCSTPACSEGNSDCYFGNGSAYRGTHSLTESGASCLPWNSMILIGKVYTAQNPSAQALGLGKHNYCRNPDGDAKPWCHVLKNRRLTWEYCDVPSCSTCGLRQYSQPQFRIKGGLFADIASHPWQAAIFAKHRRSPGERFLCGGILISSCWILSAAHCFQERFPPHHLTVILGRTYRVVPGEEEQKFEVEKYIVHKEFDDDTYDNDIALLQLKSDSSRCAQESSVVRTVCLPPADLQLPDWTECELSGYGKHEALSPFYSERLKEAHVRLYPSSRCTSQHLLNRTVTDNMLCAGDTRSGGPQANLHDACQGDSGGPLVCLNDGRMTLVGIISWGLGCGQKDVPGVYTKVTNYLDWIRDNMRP

[29] = Plasma protein binding in Sprague-Dawley rat plasma at 30 mg/kg, id; format: ADME, organism-based; parameters: dose 30 mg/kg, route intraduodenal; conditions: read-out: PPB (converted)
Cytochrome P450 3A4 [30] = target: T2, Cytochrome P450 3A4 (Homo sapiens, UniProt P08684); experiment: Inhibition of CYP3A4 using BZR as substrate; format: ADME
T2 sequence (P08684 whole entry): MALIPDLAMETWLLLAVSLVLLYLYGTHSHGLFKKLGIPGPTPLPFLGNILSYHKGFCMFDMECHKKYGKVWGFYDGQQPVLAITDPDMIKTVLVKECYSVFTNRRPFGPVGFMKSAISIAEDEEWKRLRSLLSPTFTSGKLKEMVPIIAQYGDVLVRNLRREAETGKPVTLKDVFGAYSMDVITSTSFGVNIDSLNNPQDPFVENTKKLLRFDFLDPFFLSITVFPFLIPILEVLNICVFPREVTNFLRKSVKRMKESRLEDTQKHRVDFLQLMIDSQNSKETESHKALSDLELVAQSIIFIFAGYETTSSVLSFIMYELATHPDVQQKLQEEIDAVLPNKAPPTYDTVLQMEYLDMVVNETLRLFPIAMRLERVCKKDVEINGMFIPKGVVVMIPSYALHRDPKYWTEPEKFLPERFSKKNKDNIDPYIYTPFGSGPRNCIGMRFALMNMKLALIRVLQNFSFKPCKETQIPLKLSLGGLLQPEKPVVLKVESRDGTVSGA

Cytochrome P450 3A4 [31] = target: T2, Cytochrome P450 3A4; experiment: Inhibition of CYP3A4 by HHA assay; format: ADME
Cytochrome P450 2D6 [32] = target: T3, Cytochrome P450 2D6 (Homo sapiens, UniProt P10635); experiment: Inhibition of CYP2D6 by HHA assay; format: ADME
T3 sequence (P10635 whole entry): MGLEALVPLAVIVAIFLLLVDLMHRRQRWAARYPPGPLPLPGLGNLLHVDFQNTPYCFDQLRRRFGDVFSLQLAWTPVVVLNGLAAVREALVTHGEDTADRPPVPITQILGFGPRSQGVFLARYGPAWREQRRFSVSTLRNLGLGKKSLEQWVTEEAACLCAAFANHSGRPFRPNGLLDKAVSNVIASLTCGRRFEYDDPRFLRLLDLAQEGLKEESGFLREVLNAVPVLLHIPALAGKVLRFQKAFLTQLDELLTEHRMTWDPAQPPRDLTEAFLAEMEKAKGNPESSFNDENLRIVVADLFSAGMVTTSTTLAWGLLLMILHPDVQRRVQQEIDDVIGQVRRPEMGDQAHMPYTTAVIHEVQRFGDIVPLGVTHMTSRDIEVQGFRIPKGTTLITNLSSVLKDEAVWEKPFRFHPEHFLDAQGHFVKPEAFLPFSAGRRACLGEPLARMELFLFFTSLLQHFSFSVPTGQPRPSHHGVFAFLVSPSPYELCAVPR

Cytochrome P450 2C9 [33] = target: T4, Cytochrome P450 2C9 (Homo sapiens, UniProt P11712); experiment: Inhibition of CYP2C9 by HHA assay; format: ADME
T4 sequence (P11712 whole entry): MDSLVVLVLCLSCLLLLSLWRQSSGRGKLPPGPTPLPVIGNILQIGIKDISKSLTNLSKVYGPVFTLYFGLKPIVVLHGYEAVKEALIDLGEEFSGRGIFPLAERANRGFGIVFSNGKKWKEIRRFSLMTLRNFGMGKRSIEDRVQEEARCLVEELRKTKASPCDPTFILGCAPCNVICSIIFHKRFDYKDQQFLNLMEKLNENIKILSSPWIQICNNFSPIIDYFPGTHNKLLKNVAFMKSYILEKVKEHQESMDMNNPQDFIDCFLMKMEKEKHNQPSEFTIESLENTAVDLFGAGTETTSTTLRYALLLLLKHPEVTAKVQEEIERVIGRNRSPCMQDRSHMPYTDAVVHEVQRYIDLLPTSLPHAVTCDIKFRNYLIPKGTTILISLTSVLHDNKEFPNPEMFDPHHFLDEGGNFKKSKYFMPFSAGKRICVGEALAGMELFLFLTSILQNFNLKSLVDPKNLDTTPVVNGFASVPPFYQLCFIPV

Cytochrome P450 2C19 [34] = target: T5, Cytochrome P450 2C19 (Homo sapiens, UniProt P33261); experiment: Inhibition of CYP2C19 by HHA assay; format: ADME
T5 sequence (P33261 whole entry): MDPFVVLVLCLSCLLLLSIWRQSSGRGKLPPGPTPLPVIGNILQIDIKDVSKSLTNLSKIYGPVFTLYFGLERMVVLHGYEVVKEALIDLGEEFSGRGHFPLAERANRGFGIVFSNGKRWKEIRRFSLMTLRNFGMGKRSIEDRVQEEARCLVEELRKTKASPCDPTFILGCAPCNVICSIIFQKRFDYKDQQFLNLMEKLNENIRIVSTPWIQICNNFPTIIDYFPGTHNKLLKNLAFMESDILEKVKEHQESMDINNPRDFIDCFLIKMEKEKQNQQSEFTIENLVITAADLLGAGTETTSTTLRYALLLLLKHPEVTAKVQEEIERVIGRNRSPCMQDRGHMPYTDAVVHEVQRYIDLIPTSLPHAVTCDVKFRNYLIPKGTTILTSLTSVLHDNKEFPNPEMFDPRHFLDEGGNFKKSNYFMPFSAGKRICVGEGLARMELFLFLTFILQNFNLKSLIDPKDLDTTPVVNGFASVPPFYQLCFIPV

[35] = target: Nuclear receptor subfamily 1 group I member 2 (Homo sapiens, UniProt O75469); experiment: Inhibition of PXR
Sequence of Nuclear receptor subfamily 1 group I member 2 (O75469 whole entry): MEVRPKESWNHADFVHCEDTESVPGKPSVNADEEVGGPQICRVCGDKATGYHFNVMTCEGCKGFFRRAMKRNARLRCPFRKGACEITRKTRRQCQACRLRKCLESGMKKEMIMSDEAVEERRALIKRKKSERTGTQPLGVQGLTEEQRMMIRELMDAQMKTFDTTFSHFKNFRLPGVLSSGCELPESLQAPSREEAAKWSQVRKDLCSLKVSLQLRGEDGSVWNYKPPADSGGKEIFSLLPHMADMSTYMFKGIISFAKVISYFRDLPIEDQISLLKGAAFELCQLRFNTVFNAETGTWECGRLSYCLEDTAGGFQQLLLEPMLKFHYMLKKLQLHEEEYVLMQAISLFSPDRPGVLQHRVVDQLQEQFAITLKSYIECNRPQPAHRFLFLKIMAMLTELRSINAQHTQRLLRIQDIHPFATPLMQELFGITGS

[36] = target: Voltage-gated inwardly rectifying potassium channel KCNH2 (Homo sapiens, UniProt Q12809); experiment: Inhibition of human ERG
Sequence of Voltage-gated inwardly rectifying potassium channel KCNH2 (Q12809 whole entry): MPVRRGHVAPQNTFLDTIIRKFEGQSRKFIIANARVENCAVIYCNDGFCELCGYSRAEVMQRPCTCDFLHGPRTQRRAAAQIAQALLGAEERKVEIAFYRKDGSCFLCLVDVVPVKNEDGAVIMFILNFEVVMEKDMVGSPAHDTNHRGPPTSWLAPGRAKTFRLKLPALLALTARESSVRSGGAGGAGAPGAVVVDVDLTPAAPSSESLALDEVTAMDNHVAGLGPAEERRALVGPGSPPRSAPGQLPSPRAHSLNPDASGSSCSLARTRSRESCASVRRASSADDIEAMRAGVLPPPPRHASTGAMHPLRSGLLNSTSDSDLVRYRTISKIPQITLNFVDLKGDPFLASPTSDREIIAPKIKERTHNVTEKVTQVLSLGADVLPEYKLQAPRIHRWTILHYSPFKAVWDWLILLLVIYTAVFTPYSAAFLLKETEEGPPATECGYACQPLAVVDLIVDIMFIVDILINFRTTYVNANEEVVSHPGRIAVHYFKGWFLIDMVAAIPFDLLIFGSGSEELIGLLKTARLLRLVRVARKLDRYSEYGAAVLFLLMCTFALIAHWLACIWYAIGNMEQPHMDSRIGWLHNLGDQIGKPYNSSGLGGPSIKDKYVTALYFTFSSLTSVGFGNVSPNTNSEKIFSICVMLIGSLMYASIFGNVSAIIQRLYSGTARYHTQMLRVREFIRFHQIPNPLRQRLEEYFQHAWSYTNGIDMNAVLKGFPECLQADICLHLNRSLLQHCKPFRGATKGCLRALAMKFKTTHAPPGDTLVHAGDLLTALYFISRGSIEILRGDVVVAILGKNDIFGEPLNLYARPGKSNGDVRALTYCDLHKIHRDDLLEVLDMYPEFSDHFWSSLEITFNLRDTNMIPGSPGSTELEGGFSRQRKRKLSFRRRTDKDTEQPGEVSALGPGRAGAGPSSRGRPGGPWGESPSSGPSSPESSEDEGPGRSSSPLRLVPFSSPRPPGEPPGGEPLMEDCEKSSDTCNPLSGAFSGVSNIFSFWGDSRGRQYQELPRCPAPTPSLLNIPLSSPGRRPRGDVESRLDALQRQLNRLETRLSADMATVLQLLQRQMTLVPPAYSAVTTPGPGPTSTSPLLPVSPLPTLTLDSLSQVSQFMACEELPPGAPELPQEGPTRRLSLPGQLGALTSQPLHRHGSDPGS

Cytochrome P450 1A2 = Cytochrome P450 1A2 (Homo sapiens, UniProt P05177); experiment: Inhibition of CYP1A2; format: ADME
Cytochrome P450 2D6 [37] = target: T3, Cytochrome P450 2D6; experiment: Inhibition of CYP2D6; format: ADME
Cytochrome P450 3A4 [38] = target: T2, Cytochrome P450 3A4; experiment: Inhibition of CYP3A4 using BFC as a substrate; format: ADME
Cytochrome P450 2C19 [39] = target: T5, Cytochrome P450 2C19; experiment: Inhibition of CYP2C19; format: ADME
Cytochrome P450 2C9 [40] = target: T4, Cytochrome P450 2C9; experiment: Inhibition of CYP2C9; format: ADME

Sequence of Amine oxidase [flavin-containing] B (P19643 whole entry): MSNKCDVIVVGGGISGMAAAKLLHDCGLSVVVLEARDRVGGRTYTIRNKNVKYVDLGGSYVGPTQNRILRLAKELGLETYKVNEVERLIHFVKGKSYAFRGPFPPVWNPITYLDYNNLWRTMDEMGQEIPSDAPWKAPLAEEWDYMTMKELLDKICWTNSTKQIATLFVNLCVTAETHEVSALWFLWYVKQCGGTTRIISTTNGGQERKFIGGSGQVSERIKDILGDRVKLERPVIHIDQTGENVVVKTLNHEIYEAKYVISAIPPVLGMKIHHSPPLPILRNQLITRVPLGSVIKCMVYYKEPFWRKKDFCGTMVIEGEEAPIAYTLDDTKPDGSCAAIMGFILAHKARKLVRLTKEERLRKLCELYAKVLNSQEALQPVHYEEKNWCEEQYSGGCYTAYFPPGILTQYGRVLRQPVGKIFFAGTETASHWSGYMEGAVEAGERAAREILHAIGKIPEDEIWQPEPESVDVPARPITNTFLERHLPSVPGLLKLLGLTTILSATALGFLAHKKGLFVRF

Cc1cc2cc(N=C(NC(=O)c3ccc(C(=O)N(C)C)nc3)N[C@H]3CCCCN(CC(=O)N4CCCC4)C3=O)ccc2o1
Activity [1]: Not Active
Activity [2]: Not Active
Activity [3]: Not Active
Activity [4]: Not Active
clearance [5]: 27 mL/min/kg
Vd [6]: 3.3 L/kg
half-life [7]: 1.6 h
MRT [8]: 2 h
Cmax [9]: 2200 ng/mL
Tmax [10]: 0.6 h
bioavailability [11]: 55%
clearance [12]: 1.9 mL/min/kg
Vd [13]: 0.96 L/kg
half-life [14]: 8.6 h
MRT [15]: 9 h
Cmax [16]: 2800 ng/mL
Tmax [17]: 1.3 h
bioavailability [18]: 77%
clearance [19]: 11 mL/min/kg
Vd [20]: 2.3 L/kg
half-life [21]: 14 h
MRT [22]: 4 h
Cmax [23]: 2100 ng/mL
Tmax [24]: 1.8 h
bioavailability [25]: 28%
Ki (Prothrombin): 2.3 µM
Ki [26]: > 18 µM
Ki [27]: > 7.8 µM
Ki (Plasminogen): > 16 µM
Ki [28]: 0.665 µM
fraction unbound [29]: 0.28
IC50 (Cytochrome P450 3A4 [30]): > 40 µM
IC50 (Cytochrome P450 3A4 [31]): > 200 µM
IC50 (Cytochrome P450 2D6 [32]): > 200 µM
IC50 (Cytochrome P450 2C9 [33]): > 200 µM
IC50 (Cytochrome P450 2C19 [34]): > 200 µM
Activity [35]: Not Active
Activity [36]: Not Active
IC50 (Cytochrome P450 1A2): > 40 µM
IC50 (Cytochrome P450 2D6 [37]): > 40 µM
IC50 (Cytochrome P450 3A4 [38]): 39 µM
IC50 (Cytochrome P450 2C19 [39]): 51 µM and 40 µM
IC50 (Cytochrome P450 2C9 [40]): 43 µM and > 40 µM
